# Laboratory results taken from ChEMBL document CHEMBL1122637, “Synthesis and antiallergy activity of 10-oxo-10H-pyrido[1,2-a]thieno[3,2-d]pyrimidines and 10-oxo-10H-pyrido[1,2-a]thieno[3,4-d]pyrimidines” (1984).
# Calls of active or inactive are those of the source. The calls are words filed in the database; no cut-off is given here.
# Tested on: Rattus norvegicus
# Assay: Compound was tested for antiallergic activity in the rat passive cutaneous anaphylaxis (PCA) model after intraperitoneal administration at a dose 5 mg/kg; I denotes Inactive at 30 mg/kg
# Assay type: functional, organism-based
# Conditions: in the assay text read “Inactive at 5 mg/kg” for “Inactive at 30 mg/kg”
# Outline: (§1)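 Rats passively sensitized by intradermal injection of antiserum dilutions at several back sites, 48 h before iv challenge with 1 mg ovalbumin in 1 mL saline with 0.25% Evans blue. Drug given ip as a suspension in 1% gum tragacanth/saline 10-15 min before challenge. Wheal diameter read 30 min later. Five rats per group. % inhibition taken against control minus extrapolated base value at the highest antiserum concentration. Student's t test.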
row,SMILES,inhibition
1,O=c1c2c(nc3ccc(-c4nnn[nH]4)cn13)CCS2,inactive
2,O=C(O)c1ccc2nc3c(c(=O)n2c1)CSC3,inactive

# Tested on: Rattus norvegicus
# Assay: Compound was tested for antiallergic activity in the rat passive cutaneous anaphylaxis (PCA) model after intraperitoneal administration at a dose 10 mg/kg
# Assay type: functional
# Conditions: ip
# Outline: as §1
row,SMILES,inhibition in vivo at 10 mg/kg
1,O=C(O)c1cc(=O)c2c(OCC(O)COc3cccc4oc(C(=O)O)cc(=O)c34)cccc2o1 [CROMOLYN SODIUM],89%

# Tested on: Rattus norvegicus
# Assay: Antiallergic activity in the rat passive cutaneous anaphylaxis (PCA) model after intraperitoneal administration at a dose 5 mg/kg
# Assay type: functional
# Conditions: ip
# Outline: as §1
row,SMILES,inhibition in vivo at 5 mg/kg
1,O=C(O)c1ccc2nc3ccsc3c(=O)n2c1,28%
2,O=c1c2cscc2nc2ccc(-c3nnn[nH]3)cn12,100%
3,Cc1cc2nc3ccc(-c4nnn[nH]4)cn3c(=O)c2s1,51%
4,O=C(O)c1ccc2nc3c(c(=O)n2c1)SCC3,46%
5,Cc1cc2nc3ccc(C(=O)Nc4nn[nH]n4)cn3c(=O)c2s1,21%
6,Cc1cc2c(=O)n3cc(C(=O)Nc4nn[nH]n4)ccc3nc2s1,25%
7,Cc1cc2nc3ccc(C(=O)O)cn3c(=O)c2s1,61%
8,O=c1c2c(nc3ccc(-c4nnn[nH]4)cn13)CSC2,100%
9,Cc1sc(C)c2c(=O)n3cc(C(=O)Nc4nn[nH]n4)ccc3nc12,50%
10,O=C(Nc1nn[nH]n1)c1ccc2nc3c(c(=O)n2c1)CSC3,33%
11,Cc1sc(C)c2c(=O)n3cc(-c4nnn[nH]4)ccc3nc12,47%
12,Cc1cc2c(=O)n3cc(-c4nnn[nH]4)ccc3nc2s1,100%
13,O=C(Nc1nn[nH]n1)c1ccc2nc3cscc3c(=O)n2c1,49%
14,O=C(Nc1nn[nH]n1)c1ccc2nc3ccsc3c(=O)n2c1,100%
15,O=c1c2sccc2nc2ccc(-c3nnn[nH]3)cn12,70%
16,Cc1cc2c(=O)n3cc(C(=O)O)ccc3nc2s1,100%
17,O=C(O)c1ccc2nc3cscc3c(=O)n2c1,41%
18,Cc1sc(C)c2c(=O)n3cc(C(=O)O)ccc3nc12,70%
